From ChEMBL document CHEMBL4270537, “Design and biological evaluation of novel triaryl pyrazoline derivatives with dioxane moiety for selective BRAFV600E inhibition” (Eur J Med Chem, 2018) come the findings set out here.

Active and inactive are the calls of the source. The rule behind the calls is not given here.

Series [1] deals with A-375. Description: Cell cycle arrest in human A375 cells assessed as accumulation at S phase at 2.5 uM after 24 hrs by propidium iodide staining based flow cytometry (reference value: 21.3%). In kind it is functional. (In general: A flow cytometer gives signals particle by particle.)
Series [2] deals with A-375. The experiment in a line: Induction of apoptosis in human A375 cells assessed as viable cells at 10 uM after 24 hrs by Annexin V-FITC/PI staining based flow cytometry (reference value: 88.7%). In kind it is functional. Particulars: A-375, 24 h, read-out: Activity.
Series [3] is described as follows: Effect on total MEK1/2 protein level in human WM1361 cells after 30 mins by Western blot analysis. The note with it: 0.5 h. In kind it is ADME, cell-based. A digest of the protocol: (§1)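 Western blot. Cells rinsed in cold PBS, lysed 30 min on ice in RIPA with protease inhibitors (1:100), cleared at 12,000 g, 4 °C. Protein measured by BCA, resolved by SDS-PAGE, transferred to PVDF, blocked in skim milk. Primary antibodies 1:500 overnight at 4 °C; secondary 1:5000 for 1 h at room temperature.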

Series [4] relates to A-375. The experiment in a line: Induction of apoptosis in human A375 cells assessed as necrotic cells at 20 uM after 24 hrs by Annexin V-FITC/PI staining based flow cytometry (reference value: 1.61%). Type of series: functional.
Series [5] deals with A-375. The experiment in a line: Induction of apoptosis in human A375 cells assessed as early apoptotic cells at 2 uM after 72 hrs by Annexin V-FITC/PI staining based flow cytometry (reference value: 5.42%). Type of series: functional. The procedure, abridged:
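Apoptosis time course. A375 cells in 24-well plates (about 10⁵/well) at 2 µM for 0, 24, 48 and 72 h. Harvested by trypsin, washed in PBS, stained 15 min at room temperature in the dark with Annexin V-FITC/PI, analysed by flow cytometry.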

The subject of series [6] is A-375. Description: Induction of apoptosis in human A375 cells assessed as necrotic cells at 2 uM after 48 hrs by Annexin V-FITC/PI staining based flow cytometry (reference value: 1.55%). Type of series: functional.
In series [7] the test system is A-375. The experiment in a line: Effect on total MEK1/2 protein level in human A375 cells after 30 mins by Western blot analysis. Type of series: ADME, cell-based. Particulars: a-375, 0.5 h. The procedure, abridged: as §1
(In western blotting, separated proteins are transferred to a membrane and probed.)

For series [8], the target named is Mitogen-activated protein kinase 14 (Homo sapiens, UniProt Q16539). The experiment in a line: Inhibition of N-terminal flag-tagged p38alpha (unknown origin) expressed in baculovirus expression system using MBP as substrate preincubated for 5 mins followed by substrate addition measured after 60 mins in presence of [gamma-32P]ATP by topcount scintillation method. A digest of the protocol: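 Baculovirus-expressed N-terminal FLAG-tagged kinases in 25 mM HEPES pH 7.5, 10 mM Mg acetate, 1 mM DTT, 0.5 µM ATP plus [γ-³²P]ATP, 50 µL. p38α: 100 ng enzyme, MBP substrate. JNK1: 10 ng enzyme, 1 µg c-Jun. Compound and enzyme preincubated 5 min, ATP started the reaction, 60 min at 30 °C. Stopped with 10% TCA, filtered, washed with 3% phosphoric acid, counted by TopCount.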

For series [9], the system named is A-375. The experiment in a line: Cell cycle arrest in human A375 cells assessed as accumulation at G2/M phase at 5 uM after 24 hrs by propidium iodide staining based flow cytometry (reference value: 5.1%). In kind it is functional.
The subject of series [10] is A-375. The experiment in a line: Cell cycle arrest in human A375 cells assessed as accumulation at G2/M phase at 2 uM after 48 hrs by propidium iodide staining based flow cytometry (reference value: 5.1%). In kind it is functional.
Series [11] deals with A-375. The experiment in a line: Cell cycle arrest in human A375 cells assessed as accumulation at S phase at 5 uM after 24 hrs by propidium iodide staining based flow cytometry (reference value: 21.3%). Type of series: functional.
Series [12] relates to A-375. Description: Induction of apoptosis in human A375 cells assessed as necrotic cells at 5 uM after 24 hrs by Annexin V-FITC/PI staining based flow cytometry (reference value: 1.61%). Type of series: functional.
Series [13] concerns A-375. Description: Cell cycle arrest in human A375 cells assessed as accumulation at G1 phase at 2 uM after 72 hrs by propidium iodide staining based flow cytometry (reference value: 73.6%). In kind it is functional.
Series [14] has as its system A-375. Description: Cell cycle arrest in human A375 cells assessed as accumulation at G1 phase at 2 uM after 24 hrs by propidium iodide staining based flow cytometry (reference value: 73.6%). In kind it is functional.
Series [15] has as its system A-375. Description: Induction of apoptosis in human A375 cells assessed as late apoptotic cells at 5 uM after 24 hrs by Annexin V-FITC/PI staining based flow cytometry (reference value: 4.26%). Type of series: functional.
Series [16] deals with A-375. The experiment in a line: Induction of apoptosis in human A375 cells assessed as viable cells at 5 uM after 24 hrs by Annexin V-FITC/PI staining based flow cytometry (reference value: 88.7%). The note with it: A-375, 24 h, read-out: Activity. In kind it is functional.
The subject of series [17] is A-375. The experiment in a line: Antitumor activity against human A375 cells xenografted in nude mouse assessed as decrease in tumor weight at 10 mg/kg, ip administered every second day for 14 days and measured on day 15 relative to control. Type of series: functional. The procedure, abridged:
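A375 cells, 3 × 10⁶ in 0.1 mL cold PBS, injected subcutaneously into right flank of nude mice. Treatment began when tumors reached ~100 mm³; mice randomized, 5 per group. Compound suspended in olive oil, given intraperitoneally every second day for 14 days. Body weight recorded every two days; tumors excised and weighed on day 15.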
In general terms: A xenograft is tissue or cells of one species grown in another, often human tumour cells in immunodeficient mice.

For series [18], the target named is Serine/threonine-protein kinase B-raf (Mus musculus, UniProt P28028, V600E). The experiment in a line: Inhibition of mouse full length GST-tagged BRAF V600E mutant using recombinant human full length N-terminal His-tagged MEK1 as substrate preincubated for 1 hr followed by substrate addition measured after 25 mins.
Series [19] concerns the target Serine/threonine-protein kinase B-raf (Homo sapiens, UniProt P15056). Description: Inhibition of wild type BRAF in human WM1361 cells assessed as decrease in MEK1/2 phosphorylation up to 5 uM after 30 mins by Western blot analysis. Type of series: cell-based.

Sequence of Serine/threonine-protein kinase B-raf (Homo sapiens, UniProt P15056) (P15056 whole entry): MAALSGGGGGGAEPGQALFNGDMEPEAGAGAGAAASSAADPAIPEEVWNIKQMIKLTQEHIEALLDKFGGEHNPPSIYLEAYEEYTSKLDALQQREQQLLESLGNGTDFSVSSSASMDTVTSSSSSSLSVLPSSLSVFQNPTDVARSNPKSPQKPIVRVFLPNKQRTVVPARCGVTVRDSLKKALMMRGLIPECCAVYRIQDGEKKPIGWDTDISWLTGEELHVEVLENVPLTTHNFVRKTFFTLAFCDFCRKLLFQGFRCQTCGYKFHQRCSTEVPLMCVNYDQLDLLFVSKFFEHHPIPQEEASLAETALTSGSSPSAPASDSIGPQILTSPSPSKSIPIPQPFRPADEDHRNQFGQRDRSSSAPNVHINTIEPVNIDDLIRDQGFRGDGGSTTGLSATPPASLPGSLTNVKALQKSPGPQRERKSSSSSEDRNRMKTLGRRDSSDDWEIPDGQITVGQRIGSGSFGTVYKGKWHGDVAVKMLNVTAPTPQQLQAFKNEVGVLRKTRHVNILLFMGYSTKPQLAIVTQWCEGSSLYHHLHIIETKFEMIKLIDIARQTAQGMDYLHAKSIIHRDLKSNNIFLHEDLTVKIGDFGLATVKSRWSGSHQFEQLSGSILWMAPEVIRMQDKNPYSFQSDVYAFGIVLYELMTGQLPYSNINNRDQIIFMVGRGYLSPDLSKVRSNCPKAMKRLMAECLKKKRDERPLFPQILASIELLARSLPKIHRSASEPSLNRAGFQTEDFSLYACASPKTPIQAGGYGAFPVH
Sequence of Serine/threonine-protein kinase B-raf (Mus musculus, UniProt P28028, V600E) (P28028 whole entry, looked up, stated change not applied): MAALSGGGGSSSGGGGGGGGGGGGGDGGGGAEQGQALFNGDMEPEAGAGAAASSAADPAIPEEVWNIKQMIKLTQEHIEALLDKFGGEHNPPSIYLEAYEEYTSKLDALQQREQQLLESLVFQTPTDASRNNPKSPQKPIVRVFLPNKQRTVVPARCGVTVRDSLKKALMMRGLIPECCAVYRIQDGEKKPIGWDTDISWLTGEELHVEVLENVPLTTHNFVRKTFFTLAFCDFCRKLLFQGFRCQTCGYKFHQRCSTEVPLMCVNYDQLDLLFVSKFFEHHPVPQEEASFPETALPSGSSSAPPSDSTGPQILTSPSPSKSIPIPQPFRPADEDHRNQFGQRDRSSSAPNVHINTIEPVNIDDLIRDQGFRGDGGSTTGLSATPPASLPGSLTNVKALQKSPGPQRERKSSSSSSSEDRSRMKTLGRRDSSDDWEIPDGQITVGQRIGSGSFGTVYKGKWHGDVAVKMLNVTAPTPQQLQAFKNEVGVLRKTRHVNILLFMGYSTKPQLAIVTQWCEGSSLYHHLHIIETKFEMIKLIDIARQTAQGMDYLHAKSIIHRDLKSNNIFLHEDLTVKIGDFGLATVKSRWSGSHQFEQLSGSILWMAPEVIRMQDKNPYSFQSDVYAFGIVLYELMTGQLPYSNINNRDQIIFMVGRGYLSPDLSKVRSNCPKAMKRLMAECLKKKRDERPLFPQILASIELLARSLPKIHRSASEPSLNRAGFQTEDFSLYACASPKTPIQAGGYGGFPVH
Sequence of Mitogen-activated protein kinase 14 (Q16539 whole entry): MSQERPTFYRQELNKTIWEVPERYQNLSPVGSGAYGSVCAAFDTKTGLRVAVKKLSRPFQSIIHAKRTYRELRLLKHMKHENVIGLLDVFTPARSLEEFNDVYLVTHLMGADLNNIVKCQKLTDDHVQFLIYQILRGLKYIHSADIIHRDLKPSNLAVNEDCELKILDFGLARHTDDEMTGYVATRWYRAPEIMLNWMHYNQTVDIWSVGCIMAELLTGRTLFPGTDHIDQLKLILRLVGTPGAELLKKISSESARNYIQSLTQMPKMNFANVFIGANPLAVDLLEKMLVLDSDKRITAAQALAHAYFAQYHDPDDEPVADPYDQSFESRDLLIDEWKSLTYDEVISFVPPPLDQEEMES

In the case of `COc1cccc(C2=NN(C(=S)Nc3ccccc3)C(c3ccc4c(c3)OCCO4)C2)c1` (centres undefined), the Activity in the series on A-375 [1] is recorded as 19.5%; in [3], “Non-Toxic”; in the series with A-375 [4] it was 3.25%; in the series with A-375 [5], 20.2%; in the series on A-375 [6], 3.05%; with A-375 [7], “Non-Toxic”. Moreover, the Activity was found to be 10.3% in the series on A-375 [9]; 15% with A-375 [10]; 28.4% in the series on A-375 [11]; 3.6% in the series on A-375 [12]; 35.6% with A-375 [13]; 72.4% in the series with A-375 [14]. For the same compound, in the series with A-375 [15], the Activity turned out to be 8.1%. Moreover, the viability at 10 µM in the series with A-375 [2] was found to be 41.5%. Also, the values for the IC50 in series [8] and in series [18] were above 200000 nM and 60 nM, respectively. Moreover, in the series with A-375 [16], the viability at 5 µM is 65%. Besides, in the series on A-375 [17], the “fold change (FC)” value is listed as 2. Besides, the inhibition result in series [19] is “inactive”.
